According to ChEMBL document CHEMBL2321752, “A potent and highly efficacious Bcl-2/Bcl-xL inhibitor” (J Med Chem, 2013):
The source made the active and inactive calls. No cut-off for these calls is given here.

Tests used:
[1] = target: Apoptosis regulator Bcl-2 (Homo sapiens, UniProt P10415); test: Binding affinity to BCL2 (unknown origin) after 2 hrs by fluorescence polarization assay
In short: (§1)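 Competitive FP binding assay. Preformed protein/fluorescent probe complexes were used at 1.5/1 nM for Bcl-2, 10/2 nM for Bcl-xL and 20/2 nM for Mcl-1. These were mixed with serially diluted inhibitor and shaken gently for 2 h at room temperature before millipolarization was read. IC50 came from nonlinear regression, and Ki was calculated from IC50.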

[2] = target: Bcl-2-like protein 1 (Homo sapiens, UniProt Q07817); test: Binding affinity to BCL-XL (unknown origin) after 2 hrs by fluorescence polarization assay; in short: as §1
Chain of Bcl-2-like protein 1 (Q07817 whole entry): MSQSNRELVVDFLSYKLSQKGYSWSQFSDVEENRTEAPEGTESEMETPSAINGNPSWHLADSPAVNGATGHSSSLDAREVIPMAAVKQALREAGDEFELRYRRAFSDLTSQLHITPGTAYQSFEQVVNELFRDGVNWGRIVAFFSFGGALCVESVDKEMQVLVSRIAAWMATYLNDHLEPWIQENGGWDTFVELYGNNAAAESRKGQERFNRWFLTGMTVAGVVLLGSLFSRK

[3] = Cytotoxicity against human NCI-H146 cells assessed as growth inhibition after 4 days by WST assay; assay type: functional, cell-based; settings: NCI-H146, 96 h
[4] = test system: NCI-H1417; test: Cytotoxicity against human NCI-H1417 cells assessed as growth inhibition after 4 days by WST assay; assay type: functional, cell-based; settings: NCI-H1417, 96 h
In short: (§2)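 Human small-cell lung cancer line from ATCC, kept in RPMI-1640 with 10% FBS. Cells were exposed to serial compound concentrations for 4 days. WST-8 dye was then added for a further 1–2 h and absorbance read at 450 nm. IC50 was derived from absorbance of treated versus untreated cells. At least three independent experiments per cell line; standard deviation reported.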

[5] = test system: NCI-H1963; test: Cytotoxicity against human NCI-H1963 cells assessed as growth inhibition after 4 days by WST assay; assay type: functional, cell-based; settings: NCI-H1963, 96 h; in short: as §2
[6] = test system: NCI-H187; test: Cytotoxicity against human NCI-H187 cells assessed as growth inhibition after 4 days by WST assay; assay type: functional, cell-based; settings: NCI-H187, 96 h; in short: as §2
[7] = test system: Mus musculus; test: Toxicity in SCID mouse assessed as weight loss at 25 mg/kg, iv administered 5 days per week for 2 weeks relative to control; assay type: organism-based; set-up: dose 25 mg/kg, route intravenous; settings: in vivo
In short: (§3)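 Tolerability run in non-tumor-bearing SCID mice. Compound given intravenously at 15 or 25 mg/kg, daily, 5 days a week for 2 weeks. Weight loss and other signs of toxicity were followed during and after treatment, and the maximum tolerated dose was set from weight loss.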

[8] = test system: NCI-H146; test: Antitumor activity against human NCI-H146 cells xenografted in SCID mouse assessed as tumor regression at 15 mg/kg, iv administered 5 days per week for 2 weeks; assay type: functional, organism-based; set-up: dose 15 mg/kg
In short: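 H146 cells (5×10^6, with Matrigel) implanted subcutaneously on the dorsal side of SCID mice, one tumor per mouse. Mice with tumors of 100–150 mm³ were randomized into groups of 8, mean volume 126 mm³. Vehicle or compound given intravenously at 15 mg/kg, daily, 5 days/week for 2 weeks. Tumor volume was followed over time.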

[9] = test system: Mus musculus; test: Toxicity in SCID mouse 15 mg/kg, iv administered 5 days per week for 2 weeks; assay type: organism-based; set-up: dose 15 mg/kg, route intravenous; settings: in vivo; in short: as §3
[10] = test system: NCI-H146; test: Induction of apoptosis in human NCI-H146 cells xenografted in SCID mouse assessed as increase in PARP cleavage at 15 mg/kg, iv after 3 to 6 hrs by Western blotting analysis; assay type: functional, organism-based; set-up: dose 15 mg/kg
In short: (§4)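 SCID mice bearing subcutaneous H146 xenografts of about 100 mm³ got a single intravenous dose of 15 mg/kg or vehicle. Tumors were harvested at 3, 6 or 24 h. Western blot then measured total and cleaved PARP and caspase-3.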

[11] = test system: Mus musculus; test: Toxicity in SCID mouse assessed as weight loss at 15 mg/kg, iv administered 5 days per week for 2 weeks relative to control; assay type: organism-based; set-up: dose 15 mg/kg, route intravenous; settings: in vivo; in short: as §3
[12] = target: Induced myeloid leukemia cell differentiation protein Mcl-1 (Homo sapiens, UniProt Q07820); test: Binding affinity to MCL1 (unknown origin) after 2 hrs by fluorescence polarization assay; in short: as §1
Chain of Induced myeloid leukemia cell differentiation protein Mcl-1 (Q07820 whole entry): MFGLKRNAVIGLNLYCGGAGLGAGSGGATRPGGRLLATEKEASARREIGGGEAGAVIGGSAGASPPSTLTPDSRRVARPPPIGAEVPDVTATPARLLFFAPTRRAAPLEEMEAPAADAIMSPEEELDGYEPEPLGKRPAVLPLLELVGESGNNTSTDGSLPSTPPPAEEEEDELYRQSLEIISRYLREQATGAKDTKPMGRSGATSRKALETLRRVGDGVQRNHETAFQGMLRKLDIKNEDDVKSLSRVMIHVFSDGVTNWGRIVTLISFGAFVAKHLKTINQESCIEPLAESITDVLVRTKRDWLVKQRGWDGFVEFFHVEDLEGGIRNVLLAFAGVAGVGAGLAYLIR

[13] = test system: NCI-H146; test: Induction of apoptosis in human NCI-H146 cells xenografted in SCID mouse assessed as increase in caspase-3 cleavage at 15 mg/kg, iv after 3 to 6 hrs by Western blotting analysis; assay type: functional, organism-based; set-up: dose 15 mg/kg; in short: as §4
[14] = Toxicity in iv dosed SCID mouse assessed as weight loss administered 5 days per week for 2 weeks; assay type: organism-based; settings: in vivo
In short: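 Maximum tolerated dose study in SCID mice. Compound was given intravenously at 15 or 25 mg/kg, daily, 5 days a week for 2 weeks. Body weight loss and other signs of toxicity were monitored during and after treatment.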

Chain of Apoptosis regulator Bcl-2 (P10415 whole entry): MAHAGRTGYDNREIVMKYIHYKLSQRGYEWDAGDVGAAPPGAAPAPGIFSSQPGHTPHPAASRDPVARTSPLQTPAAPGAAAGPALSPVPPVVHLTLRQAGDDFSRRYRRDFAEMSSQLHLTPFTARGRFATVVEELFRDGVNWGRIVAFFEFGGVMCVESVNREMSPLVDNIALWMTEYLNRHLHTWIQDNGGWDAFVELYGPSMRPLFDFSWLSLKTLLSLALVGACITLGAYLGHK

| Structure (SMILES) | IC50 [1] [nM] | IC50 [2] [nM] | IC50 [3] [nM] | other results |
| --- | --- | --- | --- | --- |
| Cc1c(C(=O)N2CC(C)(O)C2)c(-c2cccc(N3CCN(c4ccc(NS(=O)(=O)c5ccc(N[C@H](CCN(C)C)CSc6ccccc6)c([N+](=O)[O-])c5)cc4)CC3)c2)c(-c2ccc(Cl)cc2)n1C | 5.6 | 9.4 | 66 | – |
| CN(C)CC[C@H](CSc1ccccc1)Nc1ccc(S(=O)(=O)Nc2ccc(N3CCN(c4cccc(-c5c(C(=O)NS(C)(=O)=O)cnn5-c5ccc(Cl)cc5)c4)CC3)cc2)cc1[N+](=O)[O-] | 5.4 | 5 | > 1000 | – |
| CN(C)CC[C@H](CSc1ccccc1)Nc1ccc(S(=O)(=O)Nc2ccc(N3CCN(c4cccc(-c5c(C(=O)NS(C)(=O)=O)ncn5-c5ccc(Cl)cc5)c4)CC3)cc2)cc1[N+](=O)[O-] | 3.8 | 8.3 | > 1000 | – |
| CCCCn1c(C)c(C(=O)O)c(-c2cccc(N3CCN(c4ccc(NS(=O)(=O)c5ccc(N[C@H](CCN(C)C)CSc6ccccc6)c([N+](=O)[O-])c5)cc4)CC3)c2)c1-c1ccc(Cl)cc1 | 23 | 16 | 67 | – |
| Cc1c(C(=O)NS(C)(=O)=O)c(-c2cccc(N3CCN(c4ccc(NS(=O)(=O)c5ccc(N[C@H](CCN(C)C)CSc6ccccc6)c([N+](=O)[O-])c5)cc4)CC3)c2)c(-c2ccc(Cl)cc2)n1C | 0.9 | – | 38 | – |
| CN(C)CC[C@H](CSc1ccccc1)Nc1ccc(S(=O)(=O)Nc2ccc(N3CCN(c4cccc(-c5c(C(=O)O)c(C(F)(F)F)n(C)c5-c5ccc(Cl)cc5)c4)CC3)cc2)cc1[N+](=O)[O-] | 1.1 | 6 | 496 | – |
| Cc1c(Cl)c(-c2cccc(N3CCN(c4ccc(NS(=O)(=O)c5ccc(N[C@H](CCN(C)C)CSc6ccccc6)c([N+](=O)[O-])c5)cc4)CC3)c2)c(-c2ccc(Cl)cc2)n1C | 260 | 12 | > 1000 | – |
| Cc1c(C(=O)O)c(-c2cccc(N3CCN(c4ccc(NS(=O)(=O)c5ccc(N[C@H](CCN(C)C)CSc6ccccc6)c([N+](=O)[O-])c5)cc4)CC3)c2)c(-c2ccc(Cl)cc2)n1C | 1.3 | – | – | – |
| CN(C)CC[C@H](CSc1ccccc1)Nc1ccc(S(=O)(=O)NC(=O)c2ccc(N3CCN(Cc4ccccc4-c4ccc(Cl)cc4)CC3)cc2)cc1[N+](=O)[O-] [ABT 737] | – | – | – | IC50 [4]: 173 nM; IC50 [5]: 54 nM; IC50 [6]: 138 nM |
| CN(C)CC[C@H](CSc1ccccc1)Nc1ccc(S(=O)(=O)Nc2ccc(N3CCN(c4cccc(-c5ccnn5-c5ccc(Cl)cc5)c4)CC3)cc2)cc1[N+](=O)[O-] | 110 | 32 | > 10000 | – |
| Cc1c(C(=O)N[C@H]2C[C@@](C)(O)C2)c(-c2cccc(N3CCN(c4ccc(NS(=O)(=O)c5ccc(N[C@H](CCN(C)C)CSc6ccccc6)c([N+](=O)[O-])c5)cc4)CC3)c2)c(-c2ccc(Cl)cc2)n1C | 7.5 | 15 | 12 | – |
| Cc1c(C#N)c(-c2cccc(N3CCN(c4ccc(NS(=O)(=O)c5ccc(N[C@H](CCN(C)C)CSc6ccccc6)c([N+](=O)[O-])c5)cc4)CC3)c2)c(-c2ccc(Cl)cc2)n1C | 17 | 4.5 | 491 | – |
| Cc1c(C(F)(F)F)c(-c2cccc(N3CCN(c4ccc(NS(=O)(=O)c5ccc(N[C@H](CCN(C)C)CSc6ccccc6)c([N+](=O)[O-])c5)cc4)CC3)c2)c(-c2ccc(Cl)cc2)n1C | 271 | 13 | > 1000 | – |
| CCn1c(C)c(C(=O)NS(C)(=O)=O)c(-c2cccc(N3CCN(c4ccc(NS(=O)(=O)c5ccc(N[C@H](CCN(C)C)CSc6ccccc6)c([N+](=O)[O-])c5)cc4)CC3)c2)c1-c1ccc(Cl)cc1 | 1.8 | 7 | 4.8 | Activity [7]: 10%; IC50 [4]: 11.1 nM; Activity [8]: Active; Activity [9]: Non-toxic; Activity [10]: Active; IC50 [5]: 8.2 nM; Activity [11]: < 5%; IC50 [12]: > 2000 nM; Activity [13]: Active; MTD at 2 weeks [14]: 15 mg/kg; IC50 [6]: 7.9 nM |
| CN(C)CC[C@H](CSc1ccccc1)Nc1ccc(S(=O)(=O)Nc2ccc(N3CCN(c4cccc(-c5c(C(=O)O)c(Cl)n(C)c5-c5ccc(Cl)cc5)c4)CC3)cc2)cc1[N+](=O)[O-] | 1.5 | 4.7 | 100 | – |
| CCCn1c(C)c(C(=O)O)c(-c2cccc(N3CCN(c4ccc(NS(=O)(=O)c5ccc(N[C@H](CCN(C)C)CSc6ccccc6)c([N+](=O)[O-])c5)cc4)CC3)c2)c1-c1ccc(Cl)cc1 | 10 | 8.2 | 42 | – |
| CN(C)CC[C@H](CSc1ccccc1)Nc1ccc(S(=O)(=O)Nc2ccc(N3CCN(c4cccc(-c5cn(C)nc5-c5ccc(Cl)cc5)c4)CC3)cc2)cc1[N+](=O)[O-] | 140 | 26 | > 10000 | – |
| CCn1c(C)c(C(=O)O)c(-c2cccc(N3CCN(c4ccc(NS(=O)(=O)c5ccc(N[C@H](CCN(C)C)CSc6ccccc6)c([N+](=O)[O-])c5)cc4)CC3)c2)c1-c1ccc(Cl)cc1 | 2 | – | – | – |
| CC1(C)CCC(c2ccc(Cl)cc2)=C(CN2CCN(c3ccc(C(=O)NS(=O)(=O)c4ccc(N[C@H](CCN5CCOCC5)CSc5ccccc5)c(S(=O)(=O)C(F)(F)F)c4)cc3)CC2)C1 [NAVITOCLAX] | – | – | – | IC50 [4]: 54.2 nM; IC50 [5]: 26.6 nM; IC50 [6]: 38.4 nM |
| Cc1cc(-c2cccc(N3CCN(c4ccc(NS(=O)(=O)c5ccc(N[C@H](CCN(C)C)CSc6ccccc6)c([N+](=O)[O-])c5)cc4)CC3)c2)c(-c2ccc(Cl)cc2)n1C | – | – | > 10000 | – |
| CN(C)CC[C@H](CSc1ccccc1)Nc1ccc(S(=O)(=O)Nc2ccc(N3CCN(c4cccc(-c5cnn(C)c5-c5ccc(Cl)cc5)c4)CC3)cc2)cc1[N+](=O)[O-] | 210 | 15 | > 10000 | – |
| CN(C)CC[C@H](CSc1ccccc1)Nc1ccc(S(=O)(=O)Nc2ccc(N3CCN(c4cccc(-c5c(-c6ccc(Cl)cc6)nn(C)c5C(=O)O)c4)CC3)cc2)cc1[N+](=O)[O-] | 3.7 | 5.9 | 541 | – |
| Cc1c(C(N)=O)c(-c2cccc(N3CCN(c4ccc(NS(=O)(=O)c5ccc(N[C@H](CCN(C)C)CSc6ccccc6)c([N+](=O)[O-])c5)cc4)CC3)c2)c(-c2ccc(Cl)cc2)n1C | 19 | 14 | 245 | – |
| CN(C)CC[C@H](CSc1ccccc1)Nc1ccc(S(=O)(=O)Nc2ccc(N3CCN(c4cccc(-c5cncn5-c5ccc(Cl)cc5)c4)CC3)cc2)cc1[N+](=O)[O-] | 46 | 18 | > 10000 | – |
| Cc1oc(-c2ccc(Cl)cc2)c(-c2cccc(N3CCN(c4ccc(NS(=O)(=O)c5ccc(N[C@H](CCN(C)C)CSc6ccccc6)c([N+](=O)[O-])c5)cc4)CC3)c2)c1C(=O)O | 3.8 | 4.7 | 199 | – |
| CN(C)CC[C@H](CSc1ccccc1)Nc1ccc(S(=O)(=O)Nc2ccc(N3CCN(c4cccc(-c5cnoc5-c5ccc(Cl)cc5)c4)CC3)cc2)cc1[N+](=O)[O-] | 350 | 22 | > 10000 | – |
| CN(C)CC[C@H](CSc1ccccc1)Nc1ccc(S(=O)(=O)Nc2ccc(N3CCN(c4cccc(-c5c(C(=O)O)nn(C)c5-c5ccc(Cl)cc5)c4)CC3)cc2)cc1[N+](=O)[O-] | 7.1 | 6.1 | > 1000 | – |
